# Measured values as given in ChEMBL document CHEMBL1154674, “Synthesis and evaluation of three 18F-labeled aminophenylbenzothiazoles as amyloid imaging agents” (J Med Chem, 2009).
# Legend:
# Format in all cases: ADME, organism-based
# [1] = Biodistribution in NMRI mouse urine at 3.7 MBq/mL, iv after 2 mins by gamma counting; conditions: in vivo
# How it was run: (§1)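 Male NMRI mice (30-40 g) under isoflurane (1.5-2.5% in oxygen) got 0.1 mL of HPLC-purified tracer diluted with 0.9% NaCl to 3.7 MBq/mL (ethanol ≤10%) via tail vein. Mice were decapitated at 2 or 60 min p.i., and organs, blood and urine were weighed and γ-counted. Values are background-corrected %ID or %ID/g, with blood mass taken as 7% of body mass.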
# [2] = test system: Cerebellum; test: Biodistribution in NMRI mouse cerebellum at 3.7 MBq/mL, iv after 2 mins by gamma counting; conditions: in vivo; how it was run: as §1
# [3] = test system: Blood; test: Biodistribution in NMRI mouse blood assessed per gram of tissue at 3.7 MBq/mL, iv after 2 mins by gamma counting; conditions: in vivo; how it was run: as §1
# [4] = Biodistribution in NMRI mouse spleen/pancreas assessed per gram of tissue at 3.7 MBq/mL, iv after 60 mins by gamma counting; conditions: in vivo, 1 h; how it was run: as §1
# [5] = test system: Heart; test: Biodistribution in NMRI mouse heart assessed per gram of tissue at 3.7 MBq/mL, iv after 60 mins by gamma counting; conditions: in vivo, 1 h; how it was run: as §1
# [6] = test system: Liver; test: Biodistribution in NMRI mouse liver at 3.7 MBq/mL, iv after 60 mins by gamma counting; conditions: in vivo, 1 h; how it was run: as §1
# [7] = test system: Cerebellum; test: Biodistribution in NMRI mouse cerebellum assessed per gram of tissue at 3.7 MBq/mL, iv after 2 mins by gamma counting; conditions: in vivo; how it was run: as §1
# [8] = Biodistribution in NMRI mouse cerebrum at 3.7 MBq/mL, iv after 60 mins by gamma counting; conditions: in vivo, 1 h; how it was run: as §1
# [9] = test system: Cerebellum; test: Biodistribution in NMRI mouse cerebellum at 3.7 MBq/mL, iv after 60 mins by gamma counting; conditions: in vivo, 1 h; how it was run: as §1
# [10] = test system: Intestine; test: Biodistribution in NMRI mouse intestine at 3.7 MBq/mL, iv after 2 mins by gamma counting; conditions: in vivo; how it was run: as §1
# [11] = Biodistribution in NMRI mouse cerebrum at 3.7 MBq/mL, iv after 2 mins by gamma counting; conditions: in vivo; how it was run: as §1
# [12] = test system: Kidney; test: Biodistribution in NMRI mouse kidney at 3.7 MBq/mL, iv after 2 mins by gamma counting; conditions: in vivo; how it was run: as §1
# [13] = test system: Liver; test: Biodistribution in NMRI mouse liver assessed per gram of tissue at 3.7 MBq/mL, iv after 2 mins by gamma counting; conditions: in vivo
# [14] = test system: Kidney; test: Biodistribution in NMRI mouse kidney at 3.7 MBq/mL, iv after 60 mins by gamma counting; conditions: in vivo, 1 h; how it was run: as §1
# [15] = Biodistribution in NMRI mouse cerebrum assessed per gram of tissue at 3.7 MBq/mL, iv after 2 mins by gamma counting; conditions: in vivo; how it was run: as §1
# [16] = test system: Liver; test: Drug level in NMRI mouse liver assessed as standard uptake value at 3.7 MBq/mL, iv after 2 mins by gamma counting; conditions: in vivo
# How it was run: (§2)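 Male NMRI mice (30-40 g) were anaesthetised with isoflurane. Each received 0.1 mL of HPLC-purified tracer, diluted in 0.9% NaCl to 3.7 MBq/mL (ethanol ≤10%), via a tail vein. Mice were decapitated at 2 or 60 min. Organs were dissected, weighed and γ-counted with background correction. SUV = (organ cpm/organ weight)/(total recovered counts/body weight). Blood mass was taken as 7% of body mass.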
# [17] = test system: Cerebellum; test: Drug level in NMRI mouse cerebellum assessed as standard uptake value at 3.7 MBq/mL, iv after 60 mins by gamma counting; conditions: in vivo, 1 h; how it was run: as §2
# [18] = test system: Blood; test: Drug level in NMRI mouse blood assessed as standard uptake value at 3.7 MBq/mL, iv after 2 mins by gamma counting; conditions: in vivo; how it was run: as §2
# [19] = test system: Kidney; test: Drug level in NMRI mouse kidney assessed as standard uptake value at 3.7 MBq/mL, iv after 2 mins by gamma counting; conditions: in vivo; how it was run: as §2
# [20] = test system: Heart; test: Biodistribution in NMRI mouse heart at 3.7 MBq/mL, iv after 60 mins by gamma counting; conditions: in vivo, 1 h; how it was run: as §1
# [21] = test system: Heart; test: Drug level in NMRI mouse heart assessed as standard uptake value at 3.7 MBq/mL, iv after 2 mins by gamma counting; conditions: in vivo; how it was run: as §2
# [22] = test system: Heart; test: Biodistribution in NMRI mouse heart at 3.7 MBq/mL, iv after 2 mins by gamma counting; conditions: in vivo; how it was run: as §1
# [23] = Biodistribution in NMRI mouse urine at 3.7 MBq/mL, iv after 60 mins by gamma counting; conditions: in vivo, 1 h; how it was run: as §1
# [24] = test system: Blood; test: Drug level in NMRI mouse blood assessed as standard uptake value at 3.7 MBq/mL, iv after 60 mins by gamma counting; conditions: in vivo, 1 h; how it was run: as §2
# [25] = test system: Stomach; test: Biodistribution in NMRI mouse stomach at 3.7 MBq/mL, iv after 2 mins by gamma counting; conditions: in vivo; how it was run: as §1
# [26] = test system: Cerebellum; test: Biodistribution in NMRI mouse cerebellum assessed per gram of tissue at 3.7 MBq/mL, iv after 60 mins by gamma counting; conditions: in vivo, 1 h; how it was run: as §1
# [27] = test system: Blood; test: Biodistribution in NMRI mouse blood at 3.7 MBq/mL, iv after 60 mins by gamma counting; conditions: in vivo, 1 h; how it was run: as §1
# [28] = test system: Blood; test: Biodistribution in NMRI mouse blood at 3.7 MBq/mL, iv after 2 mins by gamma counting; conditions: in vivo; how it was run: as §1
# [29] = Biodistribution in NMRI mouse spleen/pancreas assessed per gram of tissue at 3.7 MBq/mL, iv after 2 mins by gamma counting; conditions: in vivo; how it was run: as §1
# [30] = test system: Stomach; test: Biodistribution in NMRI mouse stomach at 3.7 MBq/mL, iv after 60 mins by gamma counting; conditions: in vivo, 1 h; how it was run: as §1
# [31] = test system: Lung; test: Biodistribution in NMRI mouse lung assessed per gram of tissue at 3.7 MBq/mL, iv after 2 mins by gamma counting; conditions: in vivo; how it was run: as §1
# [32] = test system: Intestine; test: Biodistribution in NMRI mouse intestine at 3.7 MBq/mL, iv after 60 mins by gamma counting; conditions: in vivo, 1 h; how it was run: as §1
# [33] = test system: Lung; test: Drug level in NMRI mouse lung assessed as standard uptake value at 3.7 MBq/mL, iv after 60 mins by gamma counting; conditions: in vivo, 1 h; how it was run: as §2
# [34] = test system: Heart; test: Biodistribution in NMRI mouse heart assessed per gram of tissue at 3.7 MBq/mL, iv after 2 mins by gamma counting; conditions: in vivo; how it was run: as §1
# [35] = test system: Kidney; test: Biodistribution in NMRI mouse kidney assessed per gram of tissue at 3.7 MBq/mL, iv after 2 mins by gamma counting; conditions: in vivo; how it was run: as §1
# [36] = test system: Kidney; test: Biodistribution in NMRI mouse kidney assessed per gram of tissue at 3.7 MBq/mL, iv after 60 mins by gamma counting; conditions: in vivo, 1 h; how it was run: as §1
# [37] = test system: Kidney; test: Drug level in NMRI mouse kidney assessed as standard uptake value at 3.7 MBq/mL, iv after 60 mins by gamma counting; conditions: in vivo, 1 h; how it was run: as §2
# [38] = Drug level in NMRI mouse cerebrum assessed as standard uptake value at 3.7 MBq/mL, iv after 2 mins by gamma counting; conditions: in vivo; how it was run: as §2
# [39] = test system: Lung; test: Biodistribution in NMRI mouse lung at 3.7 MBq/mL, iv after 2 mins by gamma counting; conditions: in vivo; how it was run: as §1
# [40] = test system: Lung; test: Drug level in NMRI mouse lung assessed as standard uptake value at 3.7 MBq/mL, iv after 2 mins by gamma counting; conditions: in vivo; how it was run: as §2
# [41] = Biodistribution in NMRI mouse spleen/pancreas at 3.7 MBq/mL, iv after 60 mins by gamma counting; conditions: in vivo, 1 h; how it was run: as §1
# [42] = Drug level in NMRI mouse spleen/pancreas assessed as standard uptake value at 3.7 MBq/mL, iv after 2 mins by gamma counting; conditions: in vivo; how it was run: as §2
# [43] = test system: Liver; test: Drug level in NMRI mouse liver assessed as standard uptake value at 3.7 MBq/mL, iv after 60 mins by gamma counting; conditions: in vivo, 1 h; how it was run: as §2
smiles,measurement,setting,value
[11CH3]Nc1ccc(-c2nc3ccc(O)cc3s2)cc1 [PITTSBURGH COMPOUND B],Drug uptake,[1],0.2%
same,Drug uptake,[2],0.17%
same,Drug uptake,[3],3.1%
same,Drug uptake,[4],0.7%
same,Drug uptake,[5],2.1%
same,Drug uptake,[6],9.8%
same,Drug uptake,[7],1.6%
same,Drug uptake,[8],0.18%
same,Drug uptake,[9],0.03%
same,Drug uptake,[10],12%
same,Drug uptake,[11],1.08%
same,Drug uptake,[12],10.3%
same,Drug uptake,[13],7.9%
same,Drug uptake,[14],4.8%
same,Drug uptake,[15],3.6%
same,SUV,[16],2.9
same,SUV,[17],0.11
same,SUV,[18],1.13
same,SUV,[19],7.4
same,Drug uptake,[20],0.3%
same,SUV,[21],1.5
same,Drug uptake,[22],0.6%
same,Drug uptake,[23],24.4%
same,SUV,[24],0.4
same,Drug uptake,[25],1.1%
same,Drug uptake,[26],0.31%
same,Drug uptake,[27],2.7%
same,Drug uptake,[28],7.9%
same,Drug uptake,[29],4.7%
same,Drug uptake,[30],0.3%
same,Drug uptake,[31],3.6%
same,Drug uptake,[32],42.5%
same,SUV,[33],0.4
same,Drug uptake,[34],4.2%
same,Drug uptake,[35],19.9%
same,Drug uptake,[36],9.1%
same,SUV,[37],3.3
same,SUV,[38],1.33
same,Drug uptake,[39],0.9%
same,SUV,[40],1.3
same,Drug uptake,[41],0.1%
CN(C)c1ccc2nc(-c3ccc([18F])cc3)sc2c1,Drug uptake,[1],0.1%
same,Drug uptake,[2],0.77%
same,Drug uptake,[3],1.1%
same,Drug uptake,[4],1%
same,Drug uptake,[5],1.3%
same,Drug uptake,[6],18.9%
same,Drug uptake,[7],9.23%
same,Drug uptake,[8],0.65%
same,Drug uptake,[9],0.22%
same,Drug uptake,[10],10%
same,Drug uptake,[11],2.95%
same,SUV,[42],2
same,Drug uptake,[12],8.5%
same,Drug uptake,[13],18.9%
same,Drug uptake,[14],4.8%
same,Drug uptake,[15],8.84%
same,SUV,[16],6.8
same,SUV,[17],0.83
same,SUV,[18],0.4
same,SUV,[19],4.3
same,Drug uptake,[20],0.2%
same,SUV,[43],3
same,SUV,[21],2.7
same,Drug uptake,[22],1.2%
same,Drug uptake,[23],7.6%
same,SUV,[24],0.3
same,Drug uptake,[25],1.4%
same,Drug uptake,[26],2.24%
same,Drug uptake,[27],2.4%
same,Drug uptake,[28],2.8%
same,Drug uptake,[29],5.5%
same,Drug uptake,[30],1.2%
same,Drug uptake,[31],8%
same,Drug uptake,[32],28%
same,SUV,[33],0.7
same,Drug uptake,[34],7.4%
same,Drug uptake,[35],11.7%
same,Drug uptake,[36],6.5%
same,SUV,[37],2.4
same,SUV,[38],3.2
same,Drug uptake,[39],2.2%
same,SUV,[40],2.9
same,Drug uptake,[41],0.3%
